This is a sample that favours compounds with a hit; in the whole collection about 2.5% have one here.
S100A4 MyoIIA = inhibitors of S100A4-myosin IIA peptide binding, primary screen, biochemical, fluorescence polarization, TAMRA-MyoIIA peptide; inhibition, % at 10.7 µM; AID 652163, 2013; 360,000 tested, 0.14% active; Protein S100-A4 (Homo sapiens), P26447;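 active = mean inhibition of at least 70% across replicates, with every replicate also reaching that level; inconclusive = mean inhibition reaches 70% but some replicates fall short; inactive = mean inhibition below 70%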
Target sequence (P26447 whole entry, looked up): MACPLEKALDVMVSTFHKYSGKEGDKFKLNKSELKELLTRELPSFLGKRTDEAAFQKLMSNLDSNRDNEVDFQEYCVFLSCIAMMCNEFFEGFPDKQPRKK
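incubation = readout 5 min after mixing, signal stable up to 60 min | system = S100A4 monomer protein | buffer or medium = HEPES pH 7.2 with CaCl2, KCl, NaCl, DTT, Triton | benchmarks = neutral control DMSO, positive control TFP | also added = fluorescent myosin IIA peptide, 5 nM | compound dosing = one concentration per compound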
miR-122 sensor = miR-122 Renilla sensor signal increase in Huh7, primary screen, miR-122 inhibitor project, cell-based, single point, plate reader; AID 602342, 2012; Huh7 miR-122 Renilla luciferase sensor, 48 h; neutral wells = 0, positive control = 100; 340,000 tested, 0.3% active; activation (reporter increase), % at 12.5 µM;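 active = mean replicate activation score at least 90 and every replicate individually at or above 90; inconclusive = only one of the two criteria met; inactive = neither criterion met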;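 note: higher luciferase means less miR-122 activity so hits act as miR-122 inhibitors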
SIRT5 inh = SIRT5 desuccinylase inhibitors, primary screen, biochemical, fluorescence imaging, single point, set 5; Purified SirT5, succinyl-peptide AMC, trypsin-coupled fluorescence; inhibition, % at 15 µM; 330,000 tested, 1.1% active; in the data active = inhibition above about 15%; inconclusive = no clear call, values can overlap the other calls
E-selectin induc = E-selectin induction in HUVECs, primary screen, imaging, HUVEC, immunofluorescence imaging, single point. P16581. 260,000 tested, 0.37% active. activation, % at 7.58 µM. AID 686992, 2013. normalized: neutral wells 0, TNF-alpha wells 100;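 active = mean E-selectin-positive cell signal at least 10% of the positive control, reached in at least 60% of replicates, without over 20% cell loss; inconclusive = no rule given, readout overlaps actives, possibly toxicity-flagged; inactive = the rest, including those meeting only one limit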
Target sequence (P16581 whole entry, looked up): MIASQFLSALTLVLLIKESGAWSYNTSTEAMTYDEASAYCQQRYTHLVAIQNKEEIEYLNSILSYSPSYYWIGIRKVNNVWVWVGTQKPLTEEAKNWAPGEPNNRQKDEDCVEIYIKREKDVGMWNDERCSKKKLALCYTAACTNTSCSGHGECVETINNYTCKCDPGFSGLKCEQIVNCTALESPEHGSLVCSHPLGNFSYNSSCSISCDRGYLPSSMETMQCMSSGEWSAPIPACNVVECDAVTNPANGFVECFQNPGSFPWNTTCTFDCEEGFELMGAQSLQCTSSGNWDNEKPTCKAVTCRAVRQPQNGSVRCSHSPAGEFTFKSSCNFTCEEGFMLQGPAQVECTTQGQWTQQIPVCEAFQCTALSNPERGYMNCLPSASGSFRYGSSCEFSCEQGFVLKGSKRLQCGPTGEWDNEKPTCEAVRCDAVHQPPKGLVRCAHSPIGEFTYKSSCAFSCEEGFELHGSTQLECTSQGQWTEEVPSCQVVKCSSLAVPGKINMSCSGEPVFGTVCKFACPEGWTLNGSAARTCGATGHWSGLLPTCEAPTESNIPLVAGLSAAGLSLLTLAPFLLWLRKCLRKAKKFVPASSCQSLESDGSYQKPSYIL
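Test system – human umbilical vein endothelial cells (HUVEC), E-selectin induction · Input – 3,000 HUVEC seeded per well · Buffer or medium – EGM-2, gelatin · Compound dosing – single-point compound dose · Detection – immunofluorescence imaging · Measure – percent E-selectin-positive cells · Controls – TNF-alpha high, DMSO low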
FGF22 binding = binders of human FGF22 protein, primary screen, FGF22 synaptogenesis inhibitor project, biophysical, thermal shift, single point; AID 651658, 2012; activity (Tm shift, normalised), % at 9.99 µM; 340,000 tested, 1.5% active; recombinant FGF22 thermal shift, SYPRO orange fluorescence; percent of sucrose octasulfate shift, DMSO zero; Fibroblast growth factor 22 (Homo sapiens), Q9HCT0;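 active = mean Tm shift, scaled 0 neutral to 100 positive control, at about 1.3% or above, every replicate too, limit read from the data; inconclusive = no clear call, values can overlap the other calls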
The depositor's hits bear a star; ? = inconclusive; . = no result given; [ ] = remark or other dose.

SMILES | S100A4 MyoIIA | miR-122 sensor | SIRT5 inh | E-selectin induc | FGF22 binding
CCCCC#Cc1ccccc1COC[B-](F)(F)F | -2 | . | 0 | 0 | 1.4*
COCC(=O)Nc1ccc2c(c1)[C@@H]1C[C@@H](CC(=O)NCc3ccc(OC)cc3)O[C@H](CO)[C@@H]1O2 | 17 | 0[16.7 µM] | -2 | -1 | 0
CN(C)Cc1cn(CC[C@H]2CC[C@H](NC(=O)Cc3cccnc3)[C@H](CO)O2)nn1 | 94* | . | 1 | 1 | 0
O=S(=O)(Nc1ccccc1O)c1cccc2cccnc12 | -2 | . | 3 | . | 0
CCCCCCNC(=O)c1ccc(Br)o1 | 2 | 12 | 32* | 0 | 0
COc1ccc(-n2c(=S)[nH]c3ncccc3c2=O)cc1 | 1 | -7 | 15* | -1 | 0
CC(=O)Nc1ccc(S(=O)(=O)Nc2cccc(-c3csc(C)n3)c2)cc1 | -2 | 283* | 4 | 1 | 42
O=C(NCCc1ccncc1)[C@H]1N[C@H]2c3ccc(/C=C/c4ccccc4)c(=O)n3C[C@H]2[C@@H]1CO | -3 | . | -50 | 0 | 0
C=CCNc1nc(C(=O)OCC)nc2ccccc12 | 6 | . | 2 | 1 | 0
Cc1noc(C)c1S(=O)(=O)N(C)C[C@@H]1Oc2ccc(NC(=O)Nc3ccc(C(F)(F)F)cc3)cc2CC(=O)N([C@@H](C)CO)C[C@H]1C | . | -6[16.7 µM] | . | 0 | 0
COc1ccc2c(c1)C(=O)O[C@@H](c1ccccc1)C[C@@H](O)C(=O)CC2 | 3 | . | 20* | 0 | 0
Cc1ccc(C(=O)N2CCOCC2)cc1Cl | . | -5 | . | . | .
O=C(COc1ccc(Cl)cc1)NCc1nnc(SCC(=O)N2CCCCC2)o1 | . | -4 | . | . | .
Nc1c(Cl)cc(-c2csc(N3CCCC3c3nc4cc(Cl)c(N5CCCCC5)cc4n3CCCO)n2)cc1Cl (stereo not given) | -8 | -6 | 15* | 0 | 0
O=C(c1ccccc1NS(=O)(=O)c1cccc2cccnc12)N1CCOCC1 | 0 | -3 | -1 | 0 | 43*
Cc1ccc(Nc2nc(N)c(C#N)c(CC#N)c2C#N)cc1 | -2 | . | -2 | 0 | 44*
CC(C)NC(=O)Nc1ccc2c(c1)C(=O)N([C@@H](C)CO)C[C@@H](C)[C@@H](CN(C)Cc1ccc(Cl)c(Cl)c1)O2 | 4 | 1[16.7 µM] | 5 | -3 | 0
CCC(=O)N[C@@H]1CC[C@@H](CC(=O)OC)O[C@H]1CO | -23 | -3[16.7 µM] | 8 | 0 | 0
COCCNc1nc(NCc2cnc(C)cn2)c2sccc2n1 | 3 | 0 | 17* | 2 | 0
CC(C)CC#Cc1ccc2c(c1)O[C@@H](CN(C)C(=O)C1CC1)[C@H](C)CN([C@@H](C)CO)S2(=O)=O | . | 5[16.7 µM] | . | 0 | .
S=C1NCCOCCOCCOCCNC(=S)N2CCOCCOCCN1CCOCCOCC2 | -1 | -4 | 0 | 3 | 43*
CCOc1cc(C(=O)OC(C)C(=O)Nc2ccc(S(N)(=O)=O)cc2)ccc1OCC(=O)N1CCOCC1 (stereo not given) | -1 | -4 | 19* | 0 | 0
CN1CCN(/N=C/c2ccc(-c3ccccc3)cc2)CC1 | 2 | 1 | -5 | . | 0
C[C@@H]1CN([C@H](C)CO)C(=O)c2cccc(NC(=O)C3CCOCC3)c2O[C@H]1CN(C)C(=O)Nc1ccccc1 | -11 | 5[16.7 µM] | -9 | 173* | 0
O=C(Cc1ccccc1)N1CC2(C1)[C@@H](c1ccccc1)[C@@H](CO)N2S(=O)(=O)Cc1ccccc1 | 6 | . | -1 | 0 | 0
SMILES | S100A4 MyoIIA | miR-122 sensor | SIRT5 inh | E-selectin induc | FGF22 binding
Cc1nonc1CN(C)C(=O)c1ccc(OC2CCN(C(=O)c3cccnc3)CC2)cc1 | -2 | . | 0 | 0 | 44*
CS(=O)(=O)N1CCN(C(=O)Nc2ccccc2)CC1 | 4 | -5 | -4 | -1 | 43*
Cn1c(=O)c2c(ncn2Cc2ccc(Cl)cc2)n(C)c1=O | 2 | -8 | -1 | . | 44*
CO[C@H]1CN(C)C(=O)c2ccc(NC(=O)C3CCCCC3)cc2OC[C@@H](C)N(Cc2nccs2)C[C@H]1C | -36 | 2[16.7 µM] | 3 | 0 | 0
O=C(NC[C@H]1CC[C@H]2[C@H](CN2Cc2ccc(Oc3ccccc3)cc2)O1)C1CCOCC1 | 0 | . | -3 | . | .
NC(N)=N/N=C/c1cccc([N+](=O)[O-])c1O | 2 | . | 0 | . | 43*
COc1cc(NS(=O)(=O)c2ccc(NC(=S)NC(=O)c3ccco3)cc2)nc(OC)n1 | -8 | 243* | 3 | 3 | 1
C[C@@H]1CCCCO[C@H](CN(C)Cc2ccc(C(F)(F)F)cc2)[C@H](C)CN([C@H](C)CO)C(=O)c2cc(NS(=O)(=O)c3ccc(Cl)cc3)ccc2O1 | -18 | 2[16.7 µM] | 14 | 0 | -1
Cc1ccccc1OCC(O)Cn1c(Br)nc2c1c(=O)[nH]c(=O)n2C (stereo not given) | 1 | -4 | -5 | -2 | 0
COCC(=O)N1CC2(C1)[C@H](c1ccc(-c3ccc(F)cc3)cc1)[C@@H](CO)N2C(C)=O | -12 | . | -5 | 0 | 0
C=CCn1c(C)cc(C2=NNC(=NC(C)(C)C)SC2)c1C | -10 | . | 4 | 0 | 0
CCOC(=O)c1cccc(NC(=O)Nc2ccc3c(c2)C(=O)OC3)c1 | -5 | -1 | . | 61* | 0
COc1ccc(NC(=O)Nc2ccc3c(c2)C(=O)N([C@H](C)CO)C[C@H](C)[C@@H](CN(C)Cc2ccc4c(c2)OCO4)O3)cc1 | 1 | 5[16.7 µM] | 16* | -2 | 0
O=S(=O)(Nc1cccc(F)c1)c1cccc2nsnc12 | -1 | 4 | -1 | 1 | 0
O=C(C[C@H]1CC[C@@H](NC(=O)C2CCC2)[C@@H](CO)O1)Nc1nccs1 | 14 | . | -3 | -1 | 0
